# Rows were chosen to be rich in hits. Some 2.6% of all compounds tested hit in one or more screens of this group.
# Platelet DG rel: platelet dense granule release activity; human platelet-rich plasma, SFLLRN dense granule ATP release, luminescence; inhibition, %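 (compounds screened at 7.5 µM in platelet-rich plasma)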; 300,000 compounds, 0.22% hits; AID 1663;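 active means mean replicate score, as percent of positive control, at or above 50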
# SENP8 block-1: inhibitors of human SENP8 protease. purified SENP8, Z-RLRGG-aminoluciferin cleavage, luminescence. inhibition, % at 10 µM. 330,000 compounds, 1.2% hits. AID 2540; in the data active means inhibition above about 50%
# SENP8 block-2: inhibitors of human SENP8 protease; Q96LD8; recombinant SENP8, Nedd8 substrate fluorescence; inhibition, % at 20 µM; 360,000 compounds, 0.64% hits; AID 602440; in the data active means inhibition mostly above about 40%, no sharp cut-off; inactive means mostly below about 27%
# SENP6 block: inhibitors of human SENP6 protease. Q9GZR1. Recombinant SENP6 catalytic domain, aminoluciferin luminescence. inhibition, % at 10 µM. 330,000 compounds, 1.8% hits;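 active means inhibition above about 50% at the single tested dose, limit read from the data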;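 further: plate controls were DMSO wells with enzyme for no effect and DMSO wells lacking enzyme for full effect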
# Target sequence (Q9GZR1 628-1112 limits assumed): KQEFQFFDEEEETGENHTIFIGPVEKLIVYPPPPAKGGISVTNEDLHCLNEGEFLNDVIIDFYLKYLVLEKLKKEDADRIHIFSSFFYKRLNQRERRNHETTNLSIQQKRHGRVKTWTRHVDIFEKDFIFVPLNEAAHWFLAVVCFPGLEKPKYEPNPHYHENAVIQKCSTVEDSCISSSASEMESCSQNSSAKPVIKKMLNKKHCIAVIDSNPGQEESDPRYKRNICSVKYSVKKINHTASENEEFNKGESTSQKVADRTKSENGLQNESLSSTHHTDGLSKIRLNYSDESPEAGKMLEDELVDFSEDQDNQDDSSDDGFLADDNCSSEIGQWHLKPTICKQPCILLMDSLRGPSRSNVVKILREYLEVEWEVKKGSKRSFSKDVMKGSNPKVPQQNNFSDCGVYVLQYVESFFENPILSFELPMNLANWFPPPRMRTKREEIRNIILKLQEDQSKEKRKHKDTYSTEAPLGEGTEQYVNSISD
# SENP1 FRET inh: inhibitors of human SENP1 SUMO protease catalytic domain | 360,000 compounds, 0.21% hits | inhibition, % at 10 µM | Q9P0U3 | recombinant SENP1 catalytic domain, CyPet-SUMO1-YPet FRET cleavage;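 active means inhibition at least 30% at 10 µM, raw YFP signal under a set limit, fluorescence ratio 0.5 to 1.5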;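 further: 0% = enzyme with DMSO and 100% = no enzyme wells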
#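 System: Recombinant human SENP1 catalytic domain, His6-tagged | Incubation: Enzyme reaction for 50 min at room temperature, dark | Medium: Tris pH 8 with BME, BSA, NP40 and catalase | Also added: 25 nM SUMO1 FRET substrate | Compound: 10 µM single point, 0.5% DMSO | Measured by: FRET fluorescence in CFP and YFP emission channels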
# SENP7 block: inhibitors of human SENP7 protease; recombinant SENP7, Z-RLRGG-aminoluciferin luminescence, 40 min; inhibition, % at 5 µM; 330,000 compounds, 1.5% hits;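 active means inhibition above about 50% at the single test dose, limit read from the data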;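 further: plate controls were DMSO with enzyme for no effect and no enzyme buffer wells for full effect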
# SENP8 confirm: human SENP8 inhibition, confirmed | AID 488912 | inhibition, % at 12.5 µM | 6,200 compounds, 40% hits | Recombinant SENP8, Z-RLRGG-aminoluciferin luminescence, 60 min | shares compounds with SENP7 block;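 active means mean inhibition across replicates above about 50%, limit read from the data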
# SENP6 conf: human SENP6 inhibition, confirmed. shares compounds with SENP7 block. recombinant SENP6, Z-RLRGG-aminoluciferin luminescence. inhibition, % at 12.5 µM. 6,200 compounds, 58% hits
# SENP7 conf: human SENP7 inhibition, confirmed. shares compounds with SENP7 block. recombinant SENP7, Z-RLRGG-aminoluciferin luminescence, 40 min. inhibition, % at 12.5 µM. 6,200 compounds, 69% hits
# Casp3 select: caspase-3 inhibition (SENP selectivity assay); shares compounds with SENP7 block; purified caspase-3, Z-DEVD-aminoluciferin luminescence, 60 min; inhibition, % at 12.5 µM; 6,200 compounds, 60% hits; AID 488918;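 active means mean inhibition above about 50%, limit read from the data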;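 further: plate controls were enzyme with DMSO for no effect and wells without caspase-3 for full effect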
# Target sequence (P42574 28-227 limits assumed): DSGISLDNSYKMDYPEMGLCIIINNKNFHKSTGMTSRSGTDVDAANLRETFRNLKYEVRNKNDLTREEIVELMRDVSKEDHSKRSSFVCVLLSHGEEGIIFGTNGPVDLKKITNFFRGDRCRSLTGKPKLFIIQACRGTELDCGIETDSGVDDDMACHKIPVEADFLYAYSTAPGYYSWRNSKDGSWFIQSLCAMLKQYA
# Luc interf: interferes with luciferase luminescence in SENP counter-screen | 6,200 compounds, 39% hits | inhibition, % at 12.5 µM | shares compounds with SENP7 block | Pre-incubated SENP8/Z-RLRGG-aminoluciferin, luciferase luminescence interference;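 active means mean inhibition above about 50% when retested at one dose, limit read from the data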;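 further: plate controls were DMSO wells with completed reaction for no effect and substrate without enzyme for full effect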
# An asterisk follows results filed as active; / = no result shown.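 How the source made its calls, unless noted: active means mean inhibition above about 50% in the one-dose retest (limit read from the data); inactive means the rest.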
SMILES,Platelet DG rel,SENP8 block-1,SENP8 block-2,SENP6 block,SENP1 FRET inh,SENP7 block,others
CC(C)(C)OC(=O)N(CCc1ccccc1)Cc1cccc(OCc2cccc(NC(=O)C3CC3)c2)c1,/,/,5,/,1,/,
Cc1ccc(Cl)c(N/C=C/C(=O)c2ccccc2)c1,5,49,-33,77*,-52,71*,SENP8 confirm=46;SENP6 conf=60*;SENP7 conf=79*;Casp3 select=50*;Luc interf=29
NS(=O)(=O)c1ccc(NC2=CC(=O)C(=O)c3ccccc32)cc1,-2,88*,50*,87*,2,42,SENP8 confirm=12;SENP6 conf=94*;SENP7 conf=84*;Casp3 select=14;Luc interf=15
CN=c1scc(-c2cccs2)n1/N=C/c1ccccc1O,12,94*,-40,96*,-1,95*,SENP8 confirm=50;SENP6 conf=94*;SENP7 conf=102*;Casp3 select=94*;Luc interf=19
CC(=O)Oc1oc(-c2ccccc2)nc1C=Nc1ccccc1,0,2,13,3,-2,-6,
Nc1nn(-c2cccc(F)n2)cc1-c1ccccc1,2,84*,7,87*,1,92*,SENP8 confirm=-28;SENP6 conf=81*;SENP7 conf=97*;Casp3 select=83*;Luc interf=27
c1ccc(CCNc2nc(-c3ccccn3)cs2)cc1,-4,29,-6,52*,3,43,SENP8 confirm=2;SENP6 conf=-2;SENP7 conf=-2;Casp3 select=4;Luc interf=12
Nc1c(-c2ccccc2)cnn1-c1cccc(Cl)c1,15,84*,6,90*,2,94*,SENP8 confirm=90*;SENP6 conf=90*;SENP7 conf=99*;Casp3 select=87*;Luc interf=81*
CC(C)Oc1ccc(C2NC(=O)c3ccccc3O2)cc1 (stereo not drawn),-7,-6,-52,4,0,-8,
c1csc(-c2nc(CN3CCSCC3)cs2)c1,16,74*,-19,80*,-1,88*,SENP8 confirm=80*;SENP6 conf=80*;SENP7 conf=96*;Casp3 select=94*;Luc interf=86*
CCSC1=N/C(=C\c2ccc(-c3ccccc3[N+](=O)[O-])o2)C(=O)S1,16,13,6,50*,-20,28,SENP8 confirm=5;SENP6 conf=4;SENP7 conf=4;Casp3 select=6;Luc interf=3
COC(=O)C1CC(c2ccccc2)N(c2ccccc2)O1 (stereo not drawn),/,/,14,/,-2,/,
COC(=O)c1sc2ccccc2c1NC(=O)c1ccc(S(=O)(=O)N2CCC(C)CC2)cc1,-6,-9,-1,-13,2,-7,
COc1ccc(OC)c(NC(=O)Nc2nc(C(N)c3ccccc3Cl)cs2)c1 (stereo not drawn),/,/,25,/,2,/,
Cc1ccc(-c2nc3cc(Cl)ccc3o2)cc1,-2,75*,0,91*,2,90*,SENP8 confirm=7;SENP6 conf=17;SENP7 conf=35;Casp3 select=13;Luc interf=6
O=C(O)c1cccc(-c2nnn(Cc3ccccc3Cl)n2)c1,-4,56*,18,82*,0,43,SENP8 confirm=12;SENP6 conf=83*;SENP7 conf=94*;Casp3 select=44;Luc interf=44
Cc1ccc(C(=O)C=Cc2ccc3c(c2)OCO3)c(C)c1,/,/,-34,/,-12,/,
Nn1c(Nc2ccccc2)nc2ccccc21,18,28,24,67*,2,42,SENP8 confirm=51*;SENP6 conf=47;SENP7 conf=81*;Casp3 select=73*;Luc interf=59*
CC(=O)c1ccc(NC(=O)CC2Nc3cccc4cccc(c34)NC2=O)cc1 (stereo not drawn),5,50*,-9,89*,-25,56*,SENP8 confirm=8;SENP6 conf=7;SENP7 conf=-6;Casp3 select=-6;Luc interf=-13
NC(=O)c1ccccc1NC(=O)/C=C/c1ccc(Cl)cc1,-10,22,3,51*,1,63*,SENP8 confirm=1;SENP6 conf=17;SENP7 conf=89*;Casp3 select=66*;Luc interf=18
O=C(Nc1ccc2ccccc2c1)c1ccc(Cl)cc1Cl,-10,55*,18,68*,3,85*,SENP8 confirm=0;SENP6 conf=54*;SENP7 conf=50*;Casp3 select=55*;Luc interf=10
Cc1[nH]c(=O)c(C#N)c(C)c1Cc1ccc(Cl)cc1Cl,1,7,-190,10,-1,2,
CCOc1ccc(NC(=O)CC(Cc2cc(C)cc(C)c2)C(=O)O)cc1 (stereo not drawn),4,0,9,0,0,6,
COc1ccc(NC(=S)Nc2ccc3nc(C)c(C)nc3c2)cc1,11,-1,-115,-11,-14,0,
Cc1c(N=Cc2c(O)n(C)c(=O)c3ccccc23)c(=O)n(-c2ccccc2)n1C,0,10,-48,52*,-32,41,SENP8 confirm=-19;SENP6 conf=-9;SENP7 conf=-1;Casp3 select=0;Luc interf=-5
SMILES,Platelet DG rel,SENP8 block-1,SENP8 block-2,SENP6 block,SENP1 FRET inh,SENP7 block,others
CC(C)c1ccc(C(=O)N2CCCC(c3cc(C(=O)Nc4ccccc4Cl)no3)C2)cc1 (stereo not drawn),/,/,8,/,-1,/,
CCOc1cccc(C(=O)Nc2ccc(NC(=O)c3ccccc3)c(C)c2)c1,11,77*,26,78*,1,78*,SENP8 confirm=12;SENP6 conf=24;SENP7 conf=43;Casp3 select=86*;Luc interf=1
CC(C)(C)C(=O)NC(=S)Nc1ccc(S(=O)(=O)Nc2nccs2)cc1,4,2,3,-6,4,4,
Oc1c(C=NCc2ccc(F)cc2)[nH]c2ccc(Br)c(Cl)c12,-2,4,/,26,/,4,
c1ccc2nc(-c3nc4ccccc4[nH]3)ccc2c1,83*,97*,-469,97*,2,100*,SENP8 confirm=95*;SENP6 conf=98*;SENP7 conf=103*;Casp3 select=98*;Luc interf=49
COc1ccc(C(=O)NCCc2ccccn2)cc1S(=O)(=O)Nc1ccc(Br)cc1,/,5,1,2,0,1,
CCCCSc1ncc(C(=O)OCC)c(N)n1,0,-4,12,24,0,22,
Cc1ccc(C(=O)O/N=C(\N)c2ccccn2)c(C)c1,46,95*,5,99*,3,102*,SENP8 confirm=100*;SENP6 conf=101*;SENP7 conf=104*;Casp3 select=99*;Luc interf=99*
CC1(C(=O)Nc2cnc3ccccc3c2)CCN1Cc1ccccc1Cl (stereo not drawn),/,/,-9,/,0,/,
CCCC(=O)N1CCN(c2nc3c(OC)ccc(Cl)c3s2)CC1,0,6,9,3,0,6,
N/C(=N\OC(=O)c1cccc(Br)c1)c1ccccc1,-2,67*,14,72*,0,86*,SENP8 confirm=67*;SENP6 conf=73*;SENP7 conf=97*;Casp3 select=82*;Luc interf=26
Cc1ccccc1-c1noc(-c2cccs2)n1,-1,78*,27,86*,1,85*,SENP8 confirm=38;SENP6 conf=84*;SENP7 conf=94*;Casp3 select=61*;Luc interf=33
O=C(Nc1ccc2ccccc2c1)c1onc2c1CCCC2,1,65*,1,80*,-3,52*,SENP8 confirm=39;SENP6 conf=82*;SENP7 conf=93*;Casp3 select=60*;Luc interf=44
Cc1nn2cc(-c3ccccc3)nc2[nH]c1=O,11,38,-497,72*,7,24,SENP8 confirm=66*;SENP6 conf=61*;SENP7 conf=89*;Casp3 select=89*;Luc interf=29
CCCCC[C@H](C)N1C[C@@H](COCc2ccccc2)Oc2cc(N3CCC[C@@H]3COC)ccc2S1(=O)=O,/,/,4,/,0,/,
Cn1ccnc1C(OC(=O)c1ccccc1)C(F)(F)F (stereo not drawn),1,-4,7,-14,-1,-5,
COc1ccc2nc(Nc3ccc4c(c3)OCO4)sc2c1,3,-22,30,9,1,58*,SENP8 confirm=3;SENP6 conf=2;SENP7 conf=22;Casp3 select=29;Luc interf=19

# Screens as filed in PubChem BioAssay.
